These results are taken from ChEMBL document CHEMBL4725282, “Discovery of a Conformationally Constrained Oxazolidinone with Improved Safety and Efficacy Profiles for the Treatment of Multidrug-Resistant Tuberculosis” (J Med Chem, 2020).

Bounds are passed on as bounds.

What is called Tmax is the time from dosing to the highest level. For orientation: IC50 means the concentration needed to halve the response being measured. A high value points to weaker potency.

Data set [1] can be described thus: Tmax in Balb/c mouse at 2.5 mg/kg, iv by LC-MS/MS analysis. The data set is classed as ADME, organism-based. To be noted: in vivo. A digest of the protocol: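 Female BALB/c mice, 20-25 g, five per route. Dosed 25 mg/kg p.o. in 0.5% carboxymethyl cellulose or 2.5 mg/kg i.v. in 10% DMSO/saline. Blood sampled 5 min-72 h (p.o.) or 2 min-48 h (i.v.), quantified by LC/MS/MS with ESI+. Parameters by non-compartmental analysis; F = (AUCpo×dose_iv)/(AUCiv×dose_po)×100%.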

Data set [2] in a line: Genotoxicity in CHO-WBL cells assessed as chromosome aberration at 90 to 397.1 ug/ml measured after 20 hrs in absence of S9 fraction by Giemsa staining based. Type of data set: toxicity, cell-based, Cricetulus griseus. To be noted: chinese hamster, dose 90-397.1 µg/ml. A digest of the protocol:
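CHO-WBL cells in McCoy's 5A with 10% FBS, seeded 20-24 h before treatment. Compound in DMSO, with or without serum-free S-9 mix. Treatment either 3 h, then HBSS wash and 17 h further culture, or 20 h; harvest at 20 h from treatment start. Colcemid 0.1 μg/mL for the final 2 h, hypotonic KCl, methanol:acetic acid fixation, Giemsa stain. 300 metaphases per concentration (150 per duplicate flask) scored.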

Data set [3] is described as follows: Toxicity in female Sprague-Dawley rat assessed as change in mean corpuscular volume at 450 mg/kg/day, po administered for 4 weeks followed by 2 week recovery period (Rvb =56.1 +/- 0.8 fL). The data set is classed as organism-based. The note with it: in vivo, 672 h.
Data set [4] in a line: Toxicity in male Sprague-Dawley rat assessed as change in hematocrit level at 150 mg/kg/day, po administered for 4 weeks followed by 2 week recovery period (Rvb =45.2 +/- 1.7 %). The note with it: in vivo, 672 h. The data set is classed as organism-based.
Data set [5] is described as follows: Toxicity in male Sprague-Dawley rat assessed as change in mean corpuscular volume at 450 mg/kg/day, po administered for 4 weeks followed by 2 week recovery period (Rvb =57.5 +/- 2.0 fL). The data set is classed as organism-based. The note with it: in vivo, 672 h.
The nature of data set [6]: Toxicity in male Sprague-Dawley rat assessed as change in hematocrit level at 450 mg/kg/day, po administered for 4 weeks followed by 2 week recovery period (Rvb =45.2 +/- 1.7 %). To be noted: in vivo, 672 h. The data set is classed as organism-based.
Data set [7] is described as follows: Toxicity in male Sprague-Dawley rat assessed as mortality at 50 to 450 mg/kg/day, po administered for 4 weeks. Type of data set: organism-based. To be noted: in vivo, 672 h, dose 50-450 mg/kg/day.
A short description of data set [8]: Toxicity in female Sprague-Dawley rat assessed as body weight loss at 50 to 450 mg/kg/day, po administered for 4 weeks measured at 1 week interval. The note with it: in vivo, 672 h, dose 50-450 mg/kg/day. Type of data set: organism-based. A digest of the protocol:
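SD rats, 6-7 weeks, 12 male and 12 female per group. Oral dosing once daily at 50, 150 or 450 mg/kg/day or vehicle for 4 weeks, then 2-week recovery. 8 per sex dissected after last dose, remaining 4 per sex after 14-day recovery. Body weight, urine, food intake and clinical signs monitored.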

Data set [9] can be described thus: Toxicity in female Sprague-Dawley rat assessed as change in hematocrit level at 450 mg/kg/day, po administered for 4 weeks followed by 2 week recovery period (Rvb =41.1 +/- 1.4 %). To be noted: in vivo, 672 h. The data set is classed as organism-based.
Another data set has as its target Cytochrome P450 2C9 (Homo sapiens, UniProt P11712). As to the kind of experiment: Inhibition of CYP2C9 in human liver microsomes after 20 mins by LC-MS/MS analysis. The data set is classed as ADME. On the technique in general: Liver microsomes are vesicles of endoplasmic reticulum, rich in cytochrome P450 enzymes.
Data set [10] can be described thus: Toxicity in male Sprague-Dawley rat assessed as body weight loss at 50 to 450 mg/kg/day, po administered for 4 weeks followed by 2 week recovery period measured at 1 week interval. Type of data set: organism-based. The note with it: in vivo, 672 h, dose 50-450 mg/kg/day. A digest of the protocol: (§1)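 SD rats, 6-7 weeks old (96 in total), split into vehicle, 50, 150 and 450 mg/kg/day groups of 12 females and 12 males each, given oral doses once daily for 4 weeks, then 2 weeks of recovery. Mortality, body weight, food intake, eyes, urine and neuropsychic signs were observed. Organ and bone marrow histopathology was done on 8 rats per sex per group after the last dose and on the remaining 4 per sex after 14 days of recovery.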

Data set [11] can be described thus: Toxicity in male Sprague-Dawley rat assessed as change in white blood cell count at 50 mg/kg/day, po administered for 4 weeks followed by 2 week recovery period (Rvb =6.12 +/- 1.10 10^9/L). The note with it: in vivo, 672 h. The data set is classed as organism-based. A digest of the protocol: (§2)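 SD rats aged 6-7 weeks, 24 per group (12 female, 12 male): vehicle, 50, 150 or 450 mg/kg/day given orally once daily for 4 weeks, then 2-week recovery. 8 per sex per group dissected after the last dose and 4 per sex after 14-day recovery. Hematology included WBC count, reported as mean ± SD (n = 12), compared with vehicle.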

Data set [12] can be described thus: Toxicity in female Sprague-Dawley rat assessed as change in reticulocyte level at 50 mg/kg/day, po administered for 4 weeks followed by 2 week recovery period (Rvb =2.85 +/- 0.53 %). The data set is classed as organism-based. To be noted: in vivo, 672 h.
Data set [13] is described as follows: Toxicity in male Sprague-Dawley rat assessed as change in white blood cell count at 450 mg/kg/day, po administered for 4 weeks followed by 2 week recovery period (Rvb =6.12 +/- 1.10 10^9/L). Type of data set: organism-based. To be noted: in vivo, 672 h. A digest of the protocol: as §2
The nature of data set [14]: Toxicity in Mycobacterium tuberculosis H37Rv infected Balb/c mouse assessed as change in body weight at 100 mg/kg/day, po administered via gavage 5 times per week for 3 weeks starting from 10 days post-infection (reference value: 21.29 +/- 0.84 g). Type of data set: organism-based. To be noted: in vivo, 504 h, time 21 day.
A short description of data set [15]: Toxicity in male Sprague-Dawley rat assessed as change in mean platelet volume at 50 mg/kg/day, po administered for 4 weeks followed by 2 week recovery period (Rvb =7.0 +/- 0.4 fL). The data set is classed as organism-based. To be noted: in vivo, 672 h.
Data set [16] in a line: Toxicity in male Sprague-Dawley rat assessed as abnormalities in urine at 50 to 450 mg/kg/day, po administered for 4 weeks followed by 2 week recovery period measured within last 7 days of recover period. To be noted: in vivo, 672 h, dose 50-450 mg/kg/day. The data set is classed as organism-based. A digest of the protocol:
as §1

Data set [17] can be described thus: Toxicity in male Sprague-Dawley rat assessed as change in mean platelet volume at 450 mg/kg/day, po administered for 4 weeks followed by 2 week recovery period (Rvb =7.0 +/- 0.4 fL). Type of data set: organism-based. To be noted: in vivo, 672 h.
Data set [18] is described as follows: Toxicity in male Sprague-Dawley rat assessed as change in hemoglobin count at 150 mg/kg/day, po administered for 4 weeks followed by 2 week recovery period (Rvb =144 +/- 5 g/L). Type of data set: organism-based. The note with it: in vivo, 672 h.
Data set [19] in a line: Toxicity in male Sprague-Dawley rat assessed as change in reticulocyte level at 150 mg/kg/day, po administered for 4 weeks followed by 2 week recovery period (Rvb =2.48 +/- 0.34 %). The note with it: in vivo, 672 h. Type of data set: organism-based.
A short description of data set [20]: Toxicity in female Sprague-Dawley rat assessed as change in mean platelet volume at 50 mg/kg/day, po administered for 4 weeks followed by 2 week recovery period (Rvb =7.1 +/- 0.5 fL). The data set is classed as organism-based. To be noted: in vivo, 672 h.
The nature of data set [21]: Toxicity in male Sprague-Dawley rat assessed as change in red blood cell count at 50 mg/kg/day, po administered for 4 weeks followed by 2 week recovery period (Rvb =7.86 +/- 0.32 10^12/L). Type of data set: organism-based. To be noted: in vivo, 672 h.
A short description of data set [22]: Toxicity in female Sprague-Dawley rat assessed as change in red blood cell count at 450 mg/kg/day, po administered for 4 weeks followed by 2 week recovery period (Rvb =7.32 +/- 0.20 10^12/L). Type of data set: organism-based. To be noted: in vivo, 672 h.

Sequence of Cytochrome P450 2C9 (P11712 whole entry): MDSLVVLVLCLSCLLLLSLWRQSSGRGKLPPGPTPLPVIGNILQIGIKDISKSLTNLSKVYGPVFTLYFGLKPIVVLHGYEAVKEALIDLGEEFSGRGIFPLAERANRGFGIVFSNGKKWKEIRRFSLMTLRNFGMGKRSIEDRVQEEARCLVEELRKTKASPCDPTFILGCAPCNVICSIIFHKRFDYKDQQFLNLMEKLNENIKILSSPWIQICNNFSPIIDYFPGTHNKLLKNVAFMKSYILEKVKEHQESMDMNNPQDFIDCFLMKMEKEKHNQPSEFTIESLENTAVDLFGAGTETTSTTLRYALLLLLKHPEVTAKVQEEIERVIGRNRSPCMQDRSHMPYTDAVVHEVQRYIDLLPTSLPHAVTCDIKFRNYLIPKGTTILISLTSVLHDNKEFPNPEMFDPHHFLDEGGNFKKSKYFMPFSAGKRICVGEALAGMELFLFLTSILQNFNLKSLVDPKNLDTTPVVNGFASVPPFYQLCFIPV

For `CC(=O)NC[C@@H]1OC(=O)N2c3cc(F)c(N4CC[S+]([O-])CC4)cc3OC[C@@H]12`, the Tmax in data set [1] was determined as 42 min. Also, the Activity entry in data set [2] is recorded as “Non-Toxic”.

`CC(=O)NC[C@@H]1OC(=O)N2c3cc(F)c(N4CCSCC4)cc3OC[C@@H]12`: the Activity is given as 56.5 fL in [3]; 44.5% in [4]; 58.7 fL in data set [5]; 43.8% in data set [6]; “Non-Toxic” in data set [7]; “Non-Toxic” in [8]. Besides, the Activity in data set [9] is 36.9%; in [10], “Non-Toxic”; in data set [11], 6.22 10^9/L; in [12], 3.25%; in [13] it was 5.06 10^9/L; in data set [14] it was 21.25 g. The Activity is 7 fL in [15]; “Non-Toxic” in data set [16]; 6.9 fL in data set [17]; 141 g/L in data set [18]; 3.15% in [19]; 7.1 fL in data set [20]. Further, the Activity in [21] is recorded as 7.29 10^12/L; in data set [22] it was 6.53 10^12/L. Moreover, the IC50 against Cytochrome P450 2C9 was > 50 µM.
